Experimental data from ChEMBL document CHEMBL1140571, “New 1,8-naphthyridine and quinoline derivatives as CB2 selective agonists” (Bioorg Med Chem Lett, 2007).

What was measured:
Cannabinoid receptor 2 = Cannabinoid receptor 2 (Homo sapiens, UniProt P34972); assay: Displacement of [3H]CP-55940 from human recombinant CB2 receptor expressed in HEK293 cells; type: cell-based
Cannabinoid receptor 1 = Cannabinoid receptor 1 (Homo sapiens, UniProt P21554); assay: biochemical; type: cell-based, HEK293
Homo sapiens = species: Homo sapiens; assay: Selectivity for human CB2 over human CB1
Mus musculus [1] = assay: Antinociceptive activity in Swiss Albino mouse assessed as licking latency time at 50 mg/kg, po after 15 mins by hot plate test; type: functional
Method in brief: (§1)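 Mice held at 22 ± 1 °C on a 12 h light/dark cycle and given oral doses in CMC vehicle. In the hot-plate test the container was kept at 52.5 ± 0.1 °C and the endpoint was licking of the fore or hind paws, timed before dosing and after it. Pretest scorers below 12 s or above 18 s were rejected. Cut-off 45 s. AM630 0.6 mg/kg po given simultaneously. Mean ± SEM, ANOVA with Fisher PLSD, P<0.05.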

Mus musculus [2] = assay: Antinociceptive activity in Swiss Albino mouse assessed as licking latency time at 50 mg/kg, po in presence of CB2 antagonist AM630 after 15 mins; type: functional; method in brief: as §1
Mus musculus [3] = assay: Antinociceptive activity in Swiss Albino mouse assessed as licking latency time at 30 mg/kg, po after 15 mins by hot plate test; type: functional; method in brief: as §1
Mus musculus [4] = assay: Effect on motor coordination in Swiss Albino mouse at 50 mg/kg, po after 30 mins by rotarod test; type: organism-based; set-up: dose 50 mg/kg, route oral; settings: in vivo, 0.5 h
Method in brief: (§2)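 Mice were dosed orally in CMC vehicle and tested on a rotarod with a 3 cm diameter non-slip rotating rod, counting falls before dosing and at 15, 30 and 45 min after. Pretest scorers below 3 or above 6 falls were rejected. Ten mice per group. Mean ± SEM, ANOVA with Fisher PLSD, P<0.05.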

Mus musculus [5] = assay: Effect on motor coordination in Swiss Albino mouse at 50 mg/kg, po after 15 mins by rotarod test; type: organism-based; set-up: dose 50 mg/kg, route oral; settings: in vivo, 0.25 h; method in brief: as §2
Mus musculus [6] = assay: Antinociceptive activity in Swiss Albino mouse assessed as licking latency time at 50 mg/kg, po after 45 mins by hot plate test; type: functional; method in brief: as §1
Mus musculus [7] = assay: Antinociceptive activity in Swiss Albino mouse assessed as licking latency time at 50 mg/kg, po in presence of CB2 antagonist AM630 after 30 mins; type: functional; method in brief: as §1
Mus musculus [8] = assay: Antinociceptive activity in Swiss Albino mouse assessed as licking latency time at 10 mg/kg, po after 45 mins by hot plate test; type: functional; method in brief: as §1
Mus musculus [9] = assay: Antinociceptive activity in Swiss Albino mouse assessed as licking latency time at 10 mg/kg, po after 15 mins by hot plate test; type: functional; method in brief: as §1
Mus musculus [10] = assay: Antinociceptive activity in Swiss Albino mouse assessed as licking latency time at 50 mg/kg, po in presence of CB2 antagonist AM630 after 45 mins; type: functional; method in brief: as §1
Mus musculus [11] = assay: Antinociceptive activity in Swiss Albino mouse assessed as licking latency time at 30 mg/kg, po after 45 mins by hot plate test; type: functional; method in brief: as §1
Mus musculus [12] = assay: Effect on Swiss Albino mouse assessed as licking latency time at 0.06 mg/kg, po after 30 mins by hot plate test; type: functional
Mus musculus [13] = assay: Antinociceptive activity in Swiss Albino mouse assessed as licking latency time at 10 mg/kg, po after 30 mins by hot plate test; type: functional; method in brief: as §1
Mus musculus [14] = assay: Effect on motor coordination in Swiss Albino mouse at 50 mg/kg, po after 45 mins by rotarod test; type: organism-based; set-up: dose 50 mg/kg, route oral; settings: in vivo, 0.75 h; method in brief: as §2
Mus musculus [15] = assay: Antinociceptive activity in Swiss Albino mouse assessed as licking latency time at 30 mg/kg, po after 30 mins by hot plate test; type: functional; method in brief: as §1
Mus musculus [16] = assay: Effect on Swiss Albino mouse assessed as licking latency time at 0.06 mg/kg, po after 15 mins by hot plate test; type: functional
Mus musculus [17] = assay: Antinociceptive activity in Swiss Albino mouse assessed as licking latency time at 50 mg/kg, po after 30 mins by hot plate test; type: functional; method in brief: as §1
Mus musculus [18] = assay: Effect on Swiss Albino mouse assessed as licking latency time at 0.06 mg/kg, po after 45 mins by hot plate test; type: functional

Chain of Cannabinoid receptor 1 (P21554 whole entry): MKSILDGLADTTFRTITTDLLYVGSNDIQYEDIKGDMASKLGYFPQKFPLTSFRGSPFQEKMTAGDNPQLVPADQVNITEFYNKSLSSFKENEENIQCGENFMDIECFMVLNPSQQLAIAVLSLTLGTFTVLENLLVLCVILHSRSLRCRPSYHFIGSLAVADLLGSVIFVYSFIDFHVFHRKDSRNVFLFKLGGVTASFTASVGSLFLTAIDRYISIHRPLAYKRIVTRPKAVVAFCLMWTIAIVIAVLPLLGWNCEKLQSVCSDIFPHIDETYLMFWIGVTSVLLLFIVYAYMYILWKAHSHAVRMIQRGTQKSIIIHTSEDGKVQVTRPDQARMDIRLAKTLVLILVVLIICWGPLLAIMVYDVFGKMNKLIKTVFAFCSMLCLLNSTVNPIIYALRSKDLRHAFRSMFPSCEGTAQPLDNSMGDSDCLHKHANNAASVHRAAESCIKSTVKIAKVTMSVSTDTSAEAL
Chain of Cannabinoid receptor 2 (P34972 whole entry): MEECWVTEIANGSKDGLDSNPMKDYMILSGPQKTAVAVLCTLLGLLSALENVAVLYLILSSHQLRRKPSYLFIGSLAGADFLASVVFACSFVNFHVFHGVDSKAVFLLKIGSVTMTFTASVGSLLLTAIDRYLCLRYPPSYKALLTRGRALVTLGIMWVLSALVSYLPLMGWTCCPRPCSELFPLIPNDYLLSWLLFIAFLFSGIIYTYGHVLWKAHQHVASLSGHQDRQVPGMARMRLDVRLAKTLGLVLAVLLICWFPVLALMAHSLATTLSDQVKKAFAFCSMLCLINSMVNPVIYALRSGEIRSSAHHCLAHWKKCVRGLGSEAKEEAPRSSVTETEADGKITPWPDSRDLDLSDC

Compound	Ki (Cannabinoid receptor 2)	Ki (Cannabinoid receptor 1)	Ratio Ki (Homo sapiens)	also measured
O=c1c2cn(CCN3CCOCC3)c3ccccc3c-2nn1C1CCCCC1	> 7900 nM	> 5600 nM	–	–
COc1ccc(C(=O)c2c(C)n(CCN3CCOCC3)c3cc(I)ccc23)cc1	36 nM	–	–	–
CCCCCCC(C)(C)c1cc(O)c2c(c1)OC(C)(C)[C@@H]1CC=C(CO)C[C@@H]21	–	0.18 nM	–	–
O=C(NC1CCCCCC1)c1cn(Cc2ccccc2)c2ccccc2c1=O	6.4 nM	17 nM	2.6	–
O=c1c2cn(Cc3ccccc3)c3ccccc3c-2nn1C1CCCCC1	790 nM	620 nM	0.78	–
O=C(NC1CCCCCC1)c1cn(CCN2CCOCC2)c2ccccc2c1=O	28 nM	290 nM	10.3	–
COc1ccc2c(=O)c(C(=O)NC3CCCCC3)cn(CCN3CCOCC3)c2c1	79 nM	2920 nM	37	–
COc1ccc2c(=O)c(C(=O)NC3CCCCC3)cn(Cc3ccccc3)c2c1	79 nM	–	–	–
O=c1c2cn(Cc3ccccc3)c3cc(Cl)ccc3c-2nn1C1CCCCC1	1640 nM	560 nM	0.34	–
CCCCC/C=C\C/C=C\C/C=C\C/C=C\CCCC(=O)NCCCl	95 nM	5.3 nM	0.06	–
CN(C)c1ccc2c(=O)c(C(=O)NC3CCCCC3)cn(CCN3CCOCC3)c2n1	94 nM	> 5600 nM	–	–
COc1ccc2c(=O)c(C(=O)NC3CCCCC3)cn(Cc3ccccc3)c2n1	11 nM	560 nM	51	Activity (Mus musculus [1]): 19.2 s; Activity (Mus musculus [2]): 18.1 s; Activity (Mus musculus [3]): 16.6 s; Activity (Mus musculus [4]): 0.2; Activity (Mus musculus [5]): 0.7; Activity (Mus musculus [6]): 18.2 s; Activity (Mus musculus [7]): 19.2 s; Activity (Mus musculus [8]): 16.7 s; Activity (Mus musculus [9]): 17.1 s; Activity (Mus musculus [10]): 17.6 s; Activity (Mus musculus [11]): 17.4 s; Activity (Mus musculus [12]): 18 s; Activity (Mus musculus [13]): 18.5 s; Activity (Mus musculus [14]): 0.2; Activity (Mus musculus [15]): 19.5 s; Activity (Mus musculus [16]): 16.6 s; Activity (Mus musculus [17]): 22.5 s; Activity (Mus musculus [18]): 16.3 s
O=c1c2cn(CCN3CCOCC3)c3ccccc3c-2nn1-c1ccccc1	2280 nM	2800 nM	1.2	–
Nc1ccc2c(=O)cc(C(=O)NC3CCCCC3)n(Cc3ccccc3)c2n1	7900 nM	5600 nM	0.71	–
